{
  "source": "ChEMBL document CHEMBL2429759",
  "about": "“Anti-tumor activity evaluation of novel chrysin-organogermanium(IV) complex in MCF-7 cells” (Bioorg Med Chem Lett, 2013)",
  "key": {"MCF-10A [1]": {"system": "MCF-10A", "assay": "Growth inhibition of human MCF10A cells at 30 ug/ml by MTT assay", "format": "cell-based", "conditions": "mcf-10a"}, "MCF-10A [2]": {"system": "MCF-10A", "assay": "Disruption of cell integrity in human MCF10A cells at 10 ug/ml by immunofluorescence analysis relative to control", "format": "ADME, cell-based"}, "MCF-10A [3]": {"system": "MCF-10A", "assay": "Antimigratory activity against human MCF10A cells at 10 ug/ml by wound-healing assay", "format": "ADME, cell-based", "summary_of_the_method": "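Scratch wound-healing: monolayers wounded with a p200 pipette tip, kept with or without complex; images taken at 0 and 24 h; reference lines drawn equidistant.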"}, "MCF-10A [4]": {"system": "MCF-10A", "assay": "Disruption of microfilament organization in human MCF10A cells at 10 ug/ml by immunofluorescence analysis relative to control", "format": "ADME, cell-based"}, "MCF-10A [5]": {"system": "MCF-10A", "assay": "Growth inhibition of human MCF10A cells at 20 ug/ml by MTT assay", "format": "cell-based", "conditions": "mcf-10a"}, "MCF-10A [6]": {"system": "MCF-10A", "assay": "Growth inhibition of human MCF10A cells at 5 ug/ml by MTT assay", "format": "cell-based", "conditions": "mcf-10a"}, "MCF-10A [7]": {"system": "MCF-10A", "assay": "Growth inhibition of human MCF10A cells at 10 ug/ml by MTT assay", "format": "cell-based", "conditions": "mcf-10a"}},
  "data": [
    {"substance": "5-hydroxy-2-phenyl-7-(triphenylgermyloxy)-4H-chromen-4-one ethanol", "values": [
      {"measurement": "growth inhibition (GI)", "setting": "MCF-10A [1]", "result": 27.25, "unit": "%"},
      {"measurement": "Activity", "setting": "MCF-10A [2]", "result": "Non-toxic"},
      {"measurement": "Activity", "setting": "MCF-10A [3]", "result": "Toxic"},
      {"measurement": "Activity", "setting": "MCF-10A [4]", "result": "Non-toxic"},
      {"measurement": "growth inhibition (GI)", "setting": "MCF-10A [5]", "result": 23.67, "unit": "%"},
      {"measurement": "growth inhibition (GI)", "setting": "MCF-10A [6]", "result": 4.822, "unit": "%"},
      {"measurement": "growth inhibition (GI)", "setting": "MCF-10A [7]", "result": 12.3, "unit": "%"}
    ]}
  ]
}
